ARNT-TACC3 inh: ARNT/TACC3 interaction disruption; 0.66% of 390,000 active; AlphaScreen His-ARNT PAS-B/GST-TACC3 binding, luminescence; TACC3 fragment carries E629A point mutation; inhibition, % at 9.99 µM; AID 623870; Q9Y6A5;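 active = mean inhibition of replicates at least 50% and at least half of replicates each reaching 50%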
Rce1 inhib: blocks yeast Ras-converting enzyme; Q03530; yeast membranes, quenched prenylated peptide cleavage fluorescence; calls only; 0.27% of 290,000 active; AID 2563;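 active = fall in fluorescence gain of 50% or more versus controls, with final raw signal at or below 3038400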
Target sequence (Q03530 whole entry, looked up): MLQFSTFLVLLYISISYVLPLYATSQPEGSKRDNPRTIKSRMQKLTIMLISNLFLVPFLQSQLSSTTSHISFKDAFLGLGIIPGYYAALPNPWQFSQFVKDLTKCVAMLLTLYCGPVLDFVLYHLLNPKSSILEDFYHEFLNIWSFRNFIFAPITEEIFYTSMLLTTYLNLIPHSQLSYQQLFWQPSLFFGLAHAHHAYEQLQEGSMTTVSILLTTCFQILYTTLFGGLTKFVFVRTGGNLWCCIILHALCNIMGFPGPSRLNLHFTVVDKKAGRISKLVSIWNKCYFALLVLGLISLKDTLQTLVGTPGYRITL
CAL PDZ FP-1: blocks peptide binding to human CAL PDZ domain. 0.02% of 330,000 active. inhibition, % at 20 µM. purified CAL PDZ, TMR-peptide fluorescence polarization, 1 h. Q9HD26;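 active = highest replicate inhibition of at least 40%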
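Material: tagged CAL PDZ domain; buffer or medium: 25 mM sodium phosphate pH 7.4, 150 mM NaCl, TCEP, IgG, Thesit; compound dosing: single point, 20 µM; schedule: 1 h incubation at room temperature before polarization reading; measured by: FP readout, S and P plane fluorescence; read-out basis: percent inhibition from loss of millipolarization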
CAL PDZ FP-2: blocks peptide binding to the human CAL PDZ domain. Q9HD26. purified CAL PDZ, TMR-peptide fluorescence polarization, 1 h. inhibition, % at 24.9 µM. 0.92% of 300,000 active. AID 602252;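 active = mean inhibition of at least 30% with at least half of replicates also reaching 30%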
AI-2 QS modul: Vibrio harveyi AI-2 quorum sensing modulation. Vibrio harveyi JMH597 AI-2 luminescence/OD600 ratio, 9 h; hits give low values; strain lacks LuxN and CqsS sensors; 0 = neutral-control median. activity change, % at 7.5 µM. 0.4% of 300,000 active; in the data active = activity change below about -75%, passing the limit was not always enough;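 note: luminescence divided by OD600 gain over 9 h not by final OD600 alone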
Each line names hits and unclear results; the compound was inactive in the other large screens. An excerpt weighted towards active compounds, which were near 1.7% of everything screened.

CCN1[C@@H]2Cn3c(ccc(-c4ccncc4)c3=O)[C@H]1[C@@H](C(=O)NCCc1cn(C)cn1)[C@@H]2CO	none (no result: Rce1 inhib, CAL PDZ FP-1, CAL PDZ FP-2, AI-2 QS modul)
O=C(C[C@@H]1CC[C@@H]2[C@H](COC[C@@H](O)CN2C(=O)Cc2ccccc2)O1)NC1Cc2ccccc2C1	none (no result: Rce1 inhib, CAL PDZ FP-1, CAL PDZ FP-2, AI-2 QS modul)
COc1ccc(COc2cc(-c3cccc(OC)c3)nc3ccc(NC(=O)c4ccc(C)cc4)cc23)cc1	none
Cc1c(N2C(=O)/C(=C\c3cccc4ccccc34)SC2=S)c(=O)n(-c2ccccc2)n1C	none (no result: ARNT-TACC3 inh)
CC1(C)CCC(=NNC(N)=S)CC1	ARNT-TACC3 inh 21 (no result: Rce1 inhib, AI-2 QS modul)
COC(=O)c1ccccc1NC(=O)C1CCC(=O)N1S(=O)(=O)c1ccc(C)cc1 (centres undefined)	none
CCOC(=O)c1ccc(NC(=O)CN2CCN(Cc3ccccc3)CC2)cc1	none
C#CCN1[C@@H]2CCN(C2)c2cc(Br)ccc2S1(=O)=O	CAL PDZ FP-2 51 (no result: Rce1 inhib, AI-2 QS modul)
COc1cc(OC)c2c(-c3ccccc3)cc(=O)oc2c1C(CCN1CCCC(C)C1)c1ccc(N(C)C)cc1 (centres undefined)	ARNT-TACC3 inh 45.4
Cc1ccccc1CNC(=O)c1ccccc1N	none
C[C@@H]1CCCCO[C@H](CN(C)C(=O)c2ccccc2)[C@@H](C)CN([C@@H](C)CO)C(=O)c2cc(NC(=O)Nc3ccc4c(c3)OCO4)ccc2O1	none (no result: Rce1 inhib, CAL PDZ FP-1, CAL PDZ FP-2, AI-2 QS modul)
c1csc(-c2cnc3ccccc3n2)c1	none
COc1ccc(CNC(=O)c2ccccc2NS(C)(=O)=O)cc1	Rce1 inhib active (no result: CAL PDZ FP-2)
CCOc1ccc(NC(=O)CCSc2ccc(C)cc2)cc1	Rce1 inhib active
CCCNC(=O)C(=O)NCC1CCCN1CC (centres undefined)	CAL PDZ FP-2 33.0
CCC(=O)N1C[C@H](O)COC[C@H]2O[C@H](CC(=O)NC)CC[C@@H]21	none (no result: Rce1 inhib, CAL PDZ FP-1, CAL PDZ FP-2, AI-2 QS modul)
N/C(=N\O)c1ccc(NC(=O)c2ccc(Br)o2)cc1	CAL PDZ FP-2 67
COc1ccc(C2CN=NC23CCCc2ccccc2C3=O)cc1 (centres undefined)	CAL PDZ FP-2 57
Oc1[nH]c2ccccc2c1N=NC(=S)N1CCOCC1	ARNT-TACC3 inh 65.5
CC(=O)NCCC(=O)N(C)CC1CCN(CCc2cccc(C(F)(F)F)c2)CC1	none
Clc1ccc2[nH]c3c(N4CCC5(CC4)OCCO5)ncnc3c2c1	none (no result: ARNT-TACC3 inh, CAL PDZ FP-1, CAL PDZ FP-2)
CC(=O)c1cccc(NC(=O)N2CCCCCC2)c1	none
CCNC(=S)NNC(=O)c1ccncc1	CAL PDZ FP-2 68 (no result: Rce1 inhib)
COc1cc(C)ccc1OCc1cc(C(=O)NCCN2CCCC(O)C2)no1 (centres undefined)	none
Oc1[nH]c2ccccc2c1N=Nc1nncc2ccccc12	CAL PDZ FP-2 51.8
N/C(=N\NS(=O)(=O)c1ccc(Cl)cc1)c1ccccn1	ARNT-TACC3 inh 43
O=C(C1CC(=O)N(c2ccc3c(c2)OCCO3)C1)N1CCN(c2ccccc2)CC1 (centres undefined)	CAL PDZ FP-2 46.7
O=C(NCC1(N2CCCCC2)CCCCC1)c1ccc(NS(=O)(=O)c2ccccc2)cc1	ARNT-TACC3 inh active
CC(=O)Nc1ccc(NCC(=O)c2ccccc2)cc1	CAL PDZ FP-2 50
Cc1ccc(-c2csc3ncnc(SCC(=O)NCC4CCCO4)c23)cc1 (centres undefined)	CAL PDZ FP-2 33 (no result: ARNT-TACC3 inh, Rce1 inhib, AI-2 QS modul)
CC1=NNC(=O)C1CC(=O)N/N=C/c1sccc1C (centres undefined)	none (no result: CAL PDZ FP-2)
CCOC(=O)N1CCN(C(=O)CNCc2cccs2)CC1	CAL PDZ FP-2 46.8
COc1cc(CN(C(=O)c2ccco2)c2ccc(C)cc2)ccc1O	none (no result: CAL PDZ FP-1)
COc1ccccc1N(CC(=O)NCCN1CCOCC1)S(=O)(=O)c1ccc(C)cc1	none
O=C(O)c1c(-c2ccc(Cl)cc2)cn2ccccc12	CAL PDZ FP-2 100
Cn1nc([N+](=O)[O-])nc1Sc1cccc2cccnc12	ARNT-TACC3 inh 63
CCCCC(=O)NC(=S)NNC(=O)CCc1ccccc1	ARNT-TACC3 inh 29.2, AI-2 QS modul inconclusive
COc1ccc(NCCC(O)c2ccc(Cl)cc2)cc1 (centres undefined)	CAL PDZ FP-2 35 (no result: CAL PDZ FP-1)
COc1cccc(N=Nc2c(N)[nH]n3c(=O)cc(-c4ccccc4)nc23)c1	CAL PDZ FP-2 63.4
CCCN(CC(=O)Nc1ccccc1C)C(=O)c1sc2ccccc2c1Cl	CAL PDZ FP-2 61 (no result: Rce1 inhib, AI-2 QS modul)
Cc1ccc(NC(=S)NNC(=O)c2nnn(-c3ccccc3)c2C)cc1	ARNT-TACC3 inh 59.0
COc1ccc(Cc2nc3ccc(C(=O)N4CCCC4)cc3o2)cc1	Rce1 inhib active
COC(=O)c1cc(NC(=O)CC2NCCNC2=O)cc(C(=O)OC)c1 (centres undefined)	none
CCN(CC)c1nc(N)c2c(N)nc(OC)cc2c1C#N	Rce1 inhib active
COc1ccc(S(=O)(=O)N/N=C(/C)c2cccc(NC(=O)c3ccccc3Cl)c2)cc1	CAL PDZ FP-2 43.0
COc1cc(/C=N/n2c(-c3cc(C)[nH]n3)n[nH]c2=S)ccc1O	none
Cn1c(=O)oc2cc(S(=O)(=O)Nc3ccccc3F)ccc21	none
COc1ccc(CCn2c(=N)c(C(=O)NCC3CCCO3)cc3c(=O)n4cccc(C)c4nc32)cc1 (centres undefined)	none (no result: ARNT-TACC3 inh)
CCCC(=O)Nc1ccc2c(c1)OC[C@H](C)N(CCC)C[C@H](C)[C@H](OC)CN(C)C2=O	none (no result: Rce1 inhib, CAL PDZ FP-1, CAL PDZ FP-2, AI-2 QS modul)
Cc1ccsc1CN1CCC(C(=O)NCc2ccccc2Cl)CC1	CAL PDZ FP-2 59
COc1ccc(C2N(c3cc(C)on3)C(=O)C3CCCN32)cc1OC (centres undefined)	CAL PDZ FP-2 51
O=C(Nc1ccccc1F)N1C[C@H]2[C@@H](c3ccccc31)[C@H](CO)N2C(=O)C1CCOCC1	none (no result: Rce1 inhib, CAL PDZ FP-1, CAL PDZ FP-2, AI-2 QS modul)
C/C(CC(=O)Nc1ccc2c(c1)OCCO2)=N\NC(=O)COc1ccc(Cl)c(C)c1	CAL PDZ FP-2 47
COc1ccc(-c2nnc(SCc3cccc(C#N)c3)o2)cc1	none
COc1cc(NCCCCCCN)c2ncccc2c1OC	ARNT-TACC3 inh 52 (no result: Rce1 inhib, AI-2 QS modul)
O=C(c1ccc(N2CCOCC2)c([N+](=O)[O-])c1)N1CCCC(C(F)(F)F)C1 (centres undefined)	none
O=C(Nc1ccc(C(F)(F)F)cc1)N[C@@H]1C=C[C@@H](CC(=O)N2CCCCC2)O[C@H]1CO	ARNT-TACC3 inh 46 (no result: Rce1 inhib, CAL PDZ FP-1, CAL PDZ FP-2, AI-2 QS modul)
N/C(=N\NS(=O)(=O)c1ccccc1)c1ccccn1	ARNT-TACC3 inh 67
O=C(Nc1cccc2ccccc12)c1ccccc1	none
COC(=O)c1sccc1NC(=O)CC1NCCNC1=O (centres undefined)	CAL PDZ FP-2 130
CC(C(Sc1ccccc1N)c1ccccc1)[N+](=O)[O-] (centres undefined)	none
O=C(OC[C@@H]1CCCN2CCCC[C@H]12)c1cc2ccccc2oc1=O	Rce1 inhib active
Cc1ccc(C(c2cc(Cl)c3cccnc3c2O)N2CCN(C)CC2)cc1 (centres undefined)	AI-2 QS modul -169.4 (no result: ARNT-TACC3 inh)
Cn1c(=O)c(C=Nc2ccccc2)c(O)c2ccccc21	none (no result: ARNT-TACC3 inh, CAL PDZ FP-1, CAL PDZ FP-2)
CC(C)Cc1nc(C(N)=O)c2[nH]c(=O)n(-c3ccc(F)cc3)c2n1	none (no result: CAL PDZ FP-2)

Compound activity as filed in PubChem BioAssay.
